Laboratory results taken from ChEMBL document CHEMBL4689842, “EUbOPEN Chemogenomics Library wave 1” (2021).

Tested on: Fibroblast
Experiment: Multiplex assay against human fibroblast
Assay type: toxicity, cell-based
How it was run: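 Live cells were stained at seeding with Hoechst33342, BioTracker Green Microtubule Cytoskeleton Dye, MitoTracker Red and Annexin V Alexa Fluor 680. Following compound addition, they were imaged on a CQ1 microscope at 37°C and 5% CO2 and gated by CellPathfinder machine learning into Hoechst high-intensity objects or normal cells, with normal cells split into healthy, pyknosed or fragmented nuclei and pyknosed cells into mitotic or apoptotic. Tubulin, mitochondrial-mass and membrane-permeability phenotypes are per cents of healthy-nucleus cells.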

[1] = 12 h, 1 µM, compound concentration 1 uM, replicate 1
[2] = 12 h, 1 µM, compound concentration 1 uM, replicate 2
[3] = 12 h, 10 µM, compound concentration 10 uM, replicate 1
[4] = 12 h, 10 µM, compound concentration 10 uM, replicate 2
[5] = 24 h, 1 µM, compound concentration 1 uM, replicate 1
[6] = 24 h, 1 µM, compound concentration 1 uM, replicate 2
[7] = 24 h, 10 µM, compound concentration 10 uM, replicate 1
[8] = 24 h, 10 µM, compound concentration 10 uM, replicate 2
[9] = 48 h, 1 µM, compound concentration 1 uM, replicate 1
[10] = 48 h, 1 µM, compound concentration 1 uM, replicate 2
[11] = 48 h, 10 µM, compound concentration 10 uM, replicate 1
[12] = 48 h, 10 µM, compound concentration 10 uM, replicate 2

COc1cc(N2CCN(C)CC2)ccc1Nc1ncc2c(n1)N(C)c1ccccc1C(=O)N2C
Population Apoptotic (%) [1]: 58% | Population Fragmented Nuclei (%) [1]: 25% | Population Healthy Nuclei (%) [1]: 41% | Population Hoechst High Intensity Objects (%) [1]: 11% | Population Membrane Permeable-Phenotype (%) [1]: 14% | Population Mitochondria Different-Phenotype (%) [1]: 12% | Population Mitotic Cells (%) [1]: 41% | Population Normal (%) [1]: 88% | Population Pyknosed Nuclei (%) [1]: 32% | Population Tubulin-Different-Phenotype (%) [1]: 28% | Total Cell Count [1]: 135 | Population Apoptotic (%) [2]: 40% | Population Fragmented Nuclei (%) [2]: 5% | Population Healthy Nuclei (%) [2]: 82% | Population Hoechst High Intensity Objects (%) [2]: 4% | Population Membrane Permeable-Phenotype (%) [2]: 9% | Population Mitochondria Different-Phenotype (%) [2]: 21% | Population Mitotic Cells (%) [2]: 60% | Population Normal (%) [2]: 95% | Population Pyknosed Nuclei (%) [2]: 12% | Population Tubulin-Different-Phenotype (%) [2]: 15% | Total Cell Count [2]: 104 | Population Apoptotic (%) [3]: 65% | Population Fragmented Nuclei (%) [3]: 32% | Population Healthy Nuclei (%) [3]: 38% | Population Hoechst High Intensity Objects (%) [3]: 20% | Population Membrane Permeable-Phenotype (%) [3]: 17% | Population Mitochondria Different-Phenotype (%) [3]: 35% | Population Mitotic Cells (%) [3]: 34% | Population Normal (%) [3]: 79% | Population Pyknosed Nuclei (%) [3]: 28% | Population Tubulin-Different-Phenotype (%) [3]: 82% | Total Cell Count [3]: 127 | Population Apoptotic (%) [4]: 66% | Population Fragmented Nuclei (%) [4]: 15% | Population Healthy Nuclei (%) [4]: 61% | Population Hoechst High Intensity Objects (%) [4]: 5% | Population Membrane Permeable-Phenotype (%) [4]: 21% | Population Mitochondria Different-Phenotype (%) [4]: 96% | Population Mitotic Cells (%) [4]: 33% | Population Normal (%) [4]: 94% | Population Pyknosed Nuclei (%) [4]: 23% | Population Tubulin-Different-Phenotype (%) [4]: 100% | Total Cell Count [4]: 42 | Population Apoptotic (%) [5]: 60% | Population Fragmented Nuclei (%) [5]: 22% | Population Healthy Nuclei (%) [5]: 57% | Population Hoechst High Intensity Objects (%) [5]: 10% | Population Membrane Permeable-Phenotype (%) [5]: 17% | Population Mitochondria Different-Phenotype (%) [5]: 6% | Population Mitotic Cells (%) [5]: 39% | Population Normal (%) [5]: 89% | Population Pyknosed Nuclei (%) [5]: 19% | Population Tubulin-Different-Phenotype (%) [5]: 26% | Total Cell Count [5]: 159 | Population Apoptotic (%) [6]: 50% | Population Fragmented Nuclei (%) [6]: 9% | Population Healthy Nuclei (%) [6]: 75% | Population Hoechst High Intensity Objects (%) [6]: 6% | Population Membrane Permeable-Phenotype (%) [6]: 6% | Population Mitochondria Different-Phenotype (%) [6]: 12% | Population Mitotic Cells (%) [6]: 50% | Population Normal (%) [6]: 93% | Population Pyknosed Nuclei (%) [6]: 14% | Population Tubulin-Different-Phenotype (%) [6]: 6% | Total Cell Count [6]: 101 | Population Apoptotic (%) [7]: 60% | Population Fragmented Nuclei (%) [7]: 38% | Population Healthy Nuclei (%) [7]: 52% | Population Hoechst High Intensity Objects (%) [7]: 20% | Population Membrane Permeable-Phenotype (%) [7]: 5% | Population Mitochondria Different-Phenotype (%) [7]: 43% | Population Mitotic Cells (%) [7]: 40% | Population Normal (%) [7]: 79% | Population Pyknosed Nuclei (%) [7]: 9% | Population Tubulin-Different-Phenotype (%) [7]: 74% | Total Cell Count [7]: 140 | Population Apoptotic (%) [8]: 76% | Population Fragmented Nuclei (%) [8]: 11% | Population Healthy Nuclei (%) [8]: 63% | Population Hoechst High Intensity Objects (%) [8]: 8% | Population Membrane Permeable-Phenotype (%) [8]: 30% | Population Mitochondria Different-Phenotype (%) [8]: 93% | Population Mitotic Cells (%) [8]: 23% | Population Normal (%) [8]: 91% | Population Pyknosed Nuclei (%) [8]: 25% | Population Tubulin-Different-Phenotype (%) [8]: 66% | Total Cell Count [8]: 44 | Population Apoptotic (%) [9]: 54% | Population Fragmented Nuclei (%) [9]: 34% | Population Healthy Nuclei (%) [9]: 58% | Population Hoechst High Intensity Objects (%) [9]: 14% | Population Membrane Permeable-Phenotype (%) [9]: 19% | Population Mitochondria Different-Phenotype (%) [9]: 1% | Population Mitotic Cells (%) [9]: 45% | Population Normal (%) [9]: 85% | Population Pyknosed Nuclei (%) [9]: 7% | Population Tubulin-Different-Phenotype (%) [9]: 29% | Total Cell Count [9]: 176 | Population Apoptotic (%) [10]: 100% | Population Fragmented Nuclei (%) [10]: 25% | Population Healthy Nuclei (%) [10]: 72% | Population Hoechst High Intensity Objects (%) [10]: 7% | Population Membrane Permeable-Phenotype (%) [10]: 10% | Population Mitotic Cells (%) [10]: 0% | Population Normal (%) [10]: 92% | Population Pyknosed Nuclei (%) [10]: 1% | Population Tubulin-Different-Phenotype (%) [10]: 28% | Total Cell Count [10]: 83 | Population Apoptotic (%) [11]: 85% | Population Fragmented Nuclei (%) [11]: 49% | Population Healthy Nuclei (%) [11]: 45% | Population Hoechst High Intensity Objects (%) [11]: 28% | Population Membrane Permeable-Phenotype (%) [11]: 7% | Population Mitochondria Different-Phenotype (%) [11]: 12% | Population Mitotic Cells (%) [11]: 14% | Population Normal (%) [11]: 71% | Population Pyknosed Nuclei (%) [11]: 4% | Population Tubulin-Different-Phenotype (%) [11]: 44% | Total Cell Count [11]: 201 | Population Apoptotic (%) [12]: 100% | Population Fragmented Nuclei (%) [12]: 39% | Population Healthy Nuclei (%) [12]: 58% | Population Hoechst High Intensity Objects (%) [12]: 18% | Population Membrane Permeable-Phenotype (%) [12]: 5% | Population Mitochondria Different-Phenotype (%) [12]: 8% | Population Mitotic Cells (%) [12]: 0% | Population Normal (%) [12]: 81% | Population Pyknosed Nuclei (%) [12]: 2% | Population Tubulin-Different-Phenotype (%) [12]: 62% | Total Cell Count [12]: 188
